The values below come from ChEMBL document CHEMBL4619773, “Chemoreactive-Inspired Discovery of Influenza A Virus Dual Inhibitor to Block Hemagglutinin-Mediated Adsorption and Membrane Fusion” (J Med Chem, 2020).

Active and inactive are the calls of the source. The rule behind the calls is not given here. Some results are limits rather than exact numbers.

In data set [1] the test system is Influenza A virus (A/Aichi/2/1968(H3N2)). As to the kind of experiment: Binding affinity to Influenza A virus (A/Aichi/2/1968(H3N2)) Hemagglutinin at 1.5625 to 50 uM by SPR assay. The gist of the method:
(§1)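 HA protein was immobilized on CM5 chips. Compound (50, […], 12.5, 6.25, 3.125, 1.5625 µM) was injected for 2 min, followed by a 10-min PBST wash and regeneration with 2 mM NaOH for 30 s. Runs were at 25 °C with 2 µl/s flow, using a blank HA-free reference channel. KD was obtained from kinetic fitting.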

In data set [2] the target is Hemagglutinin (Influenza A virus (A/Puerto Rico/8/1934(H1N1)), UniProt P03452). As to the kind of experiment: Binding affinity to Influenza A virus (A/Puerto Rico/8/1934(H1N1)) Hemagglutinin at 1.5625 to 50 uM by SPR assay. Put shortly: as §1
Sequence of Hemagglutinin (Influenza A virus (A/Puerto Rico/8/1934(H1N1)), UniProt P03452) (P03452 whole entry): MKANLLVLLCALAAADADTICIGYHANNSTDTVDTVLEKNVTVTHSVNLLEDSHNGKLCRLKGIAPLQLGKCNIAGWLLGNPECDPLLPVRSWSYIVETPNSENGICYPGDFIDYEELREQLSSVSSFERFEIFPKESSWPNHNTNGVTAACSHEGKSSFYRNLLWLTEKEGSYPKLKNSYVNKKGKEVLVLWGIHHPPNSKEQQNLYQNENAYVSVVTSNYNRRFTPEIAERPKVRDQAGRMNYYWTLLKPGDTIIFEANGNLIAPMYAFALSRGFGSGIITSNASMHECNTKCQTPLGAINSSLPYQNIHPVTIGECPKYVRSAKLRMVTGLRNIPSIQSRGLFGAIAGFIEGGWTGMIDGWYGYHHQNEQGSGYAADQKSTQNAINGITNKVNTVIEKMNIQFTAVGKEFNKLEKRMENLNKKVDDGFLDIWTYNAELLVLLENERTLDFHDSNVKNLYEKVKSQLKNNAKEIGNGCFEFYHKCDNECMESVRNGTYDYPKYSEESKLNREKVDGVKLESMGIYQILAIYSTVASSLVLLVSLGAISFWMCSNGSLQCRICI
(In general: SPR reads the build-up and loss of mass on a sensor chip optically.)

Data set [3] concerns Influenza A virus. As to the kind of experiment: Antiviral activity against Influenza A virus (A/Puerto Rico/8/1934(H1N1)) infected in MDCK cells assessed as inhibition of virus-induced cytopathic effect incubated for 48 hrs by crystal violet staining based assay. Format: functional, organism-based. Put shortly: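 MDCK cells were infected at MOI 0.1, the inoculum was removed, and compounds were added in triplicate. After 48 h the cells were fixed in 4% formaldehyde (20 min, RT) and stained with 0.1% crystal violet (30 min). Dye was solubilized in methanol and read at 570 nm.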
(Damage to the host cells serves as the signal in cytopathic effect assays.)

Data set [4] in a line: Selectivity index, ratio of CC50 for cytotoxicity in dog MDCK cells assessed as reduction in cell viability incubated for 48 hrs by crystal violet staining based assay to […] in dog MDCK cells assessed as reduction in cell viability incubated for 48 hrs by crystal violet staining based assay.
For data set [5], the system named is Influenza A virus. As to the kind of experiment: Antiviral activity against Influenza A virus (A/Puerto Rico/8/1934(H1N1)) infected in Kunming mouse assessed as decrease in lung TNFalpha level at 10 mg/kg/day, po starting 4 hrs after viral challenge and continued for 4 days by ELISA. The class given is functional, organism-based. Put shortly: (§2)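 Four-week-old female Kunming mice received PR8 intranasally (500 PFU/mouse in 40 µL PBS) and were then dosed once daily orally or intranasally. Lungs were collected on day 4, and TNF-α and IL-6 in lung tissue were measured by ELISA.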

Data set [6] concerns Influenza A virus. As to the kind of experiment: Antiviral activity against Influenza A virus (A/Puerto Rico/8/1934(H1N1)) infected in Kunming mouse assessed as decrease in lung IL6 level at 10 mg/kg/day, po starting 4 hrs after viral challenge and continued for 4 days by ELISA. The class given is functional, organism-based. Put shortly:
as §2
A general note: ELISA stands for enzyme-linked immunosorbent assay.

The subject of data set [7] is Influenza A virus. As to the kind of experiment: Antiviral activity against Influenza A virus (A/Puerto Rico/8/1934(H1N1)) infected in Kunming mouse assessed as mouse survival at 10 mg/kg/day, po starting 4 hrs after viral challenge and continued for 7 days by plaque assay. Format: functional. The gist of the method:
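Groups of 10 female Kunming mice were infected intranasally with PR8 (1000 PFU/mouse) on day 0 and dosed once daily for seven days. Weight and clinical signs were recorded daily. Mice losing more than 25% of pre-infection weight were scored dead and euthanized; survivors were killed on day 14.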

Data set [8] can be described thus: Cytotoxicity in dog MDCK cells assessed as reduction in cell viability incubated for 48 hrs by crystal violet staining based assay. Also noted: species or system Canis lupus familiaris.

For the molecule `CC(=O)NC1[C@H]([C@H](O)[C@H](O)CO)O[C@@](O[C@H]2[C@@H](O)[C@@H](CO)O[C@@H](O[C@@H]([C@H](O)[C@@H](O)C=O)[C@H](O)CO)[C@@H]2O)(C(=O)O)C[C@@H]1O` (stereo not given in full), the outcome in data set [1] was Active. In addition, the Kd (in general, a measure of binding affinity in units of concentration) in data set [2] (read-out: Kd) amounted to 4.5 µM. As to `CC(=O)c1cc(C)c(O)c(Cc2[nH]c3cccc(Br)c3c2Cc2c(O)c(C)cc(C(C)=O)c2O)c1O`, the IC50 (usually the concentration that gives 50% inhibition) in data set [3] is more than 100 µM. Take `CCOC(=O)c1c(CSc2ccccc2)n(C)c2cc(Br)c(O)c(CN(C)C)c12` [UMIFENOVIR]: in data set [1], the outcome was Active. Further, in data set [3], the IC50 came out at 32.5 µM. Besides, in data set [2] (read-out: Kd), the Kd is 11.1 µM. For the same molecule, the “Ratio CC50/IC50” value in data set [4] came out at 10.4.

As for `CC(=O)c1cc(C)c(O)c(Cc2c(Cc3c(O)c(C)cc(C(C)=O)c3O)n(Cc3c(O)c(C)cc(C(C)=O)c3O)c3cccc(Br)c23)c1O`, the IC50 in data set [3] was more than 100 µM. In the case of `CC(=O)c1cc(C)c(O)c(CNc2cc(C(F)(F)F)cc(C(F)(F)F)c2)c1O`, the IC50 in data set [3] was more than 100 µM. Consider `CC(=O)c1cc(C)c(O)c(Cc2cn(Cc3c(O)c(C)cc(C(C)=O)c3O)c3cccc(Br)c23)c1O`, for which, in data set [3], the IC50 is more than 100 µM. For `NC(=O)c1ncn([C@@H]2O[C@H](CO)[C@@H](O)[C@H]2O)n1` [RIBAVIRIN], in data set [3], the IC50 came to 98.3 µM. The “Ratio CC50/IC50” value in data set [4] is recorded as 20.8. With `CC(=O)c1cc(C)c(O)c(Cc2c(Cc3c(O)c(C)cc(C(C)=O)c3O)n(Cc3c(O)c(C)cc(C(C)=O)c3O)c3ccccc23)c1O`, the IC50 in data set [3] was more than 100 µM.

Turning to `CCOC(=O)C1=C[C@@H](OC(CC)CC)[C@H](NC(C)=O)[C@@H](N)C1` [OSELTAMIVIR], the result in data set [5] and in data set [6] was Active. The survival at 10 mg/kg/day in data set [7] amounted to 100%. With `CC(=O)c1cc(C)c(O)c(Cc2c[nH]c3ccccc23)c1O`, in data set [2], the Kd entry is on record as “Not Active”. On to `CC(=O)c1cc(C)c(O)c(Cc2[nH]c3ccc(C)cc3c2Cc2c(O)c(C)cc(C(C)=O)c2O)c1O`, for which, in data set [8], the CC50 – broadly, the concentration giving 50% cytotoxicity – at 48 h amounted to 681 µM. Further, the IC50 in data set [3] is 39.8 µM. Besides, the “Ratio CC50/IC50” value in data set [4] is on record as 17.1.
